A short description of data set [1]: Half life in cynomolgus monkey. Format: ADME, organism-based, Macaca fascicularis. As to conditions: in vivo.
Data set [2] has as its system Mus musculus. As to the kind of experiment: Decrease in serum iron level in C57BL/6 mouse at 50 to 100 nmol, sc after 24 hrs by colorimetric analysis. In kind it is functional, organism-based. The note with it: in the assay text read “50 to 200 nmol” for “50 to 100 nmol”. Put shortly:
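C57BL/6 mice on NIH 31 diet (iron 336 mg/kg) received 50, 100 or 200 nmoles peptide in 100 μL PBS sc, or PBS alone. Killed at 24 h, serum from cardiac puncture. Serum iron measured by microplate colorimetric assay using 50 μL serum. Reported as % decrease versus mean of PBS-injected mice.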

Data set [3] addresses T1, Ferroportin (Homo sapiens, UniProt Q9NP59).
T1 sequence (Q9NP59 whole entry): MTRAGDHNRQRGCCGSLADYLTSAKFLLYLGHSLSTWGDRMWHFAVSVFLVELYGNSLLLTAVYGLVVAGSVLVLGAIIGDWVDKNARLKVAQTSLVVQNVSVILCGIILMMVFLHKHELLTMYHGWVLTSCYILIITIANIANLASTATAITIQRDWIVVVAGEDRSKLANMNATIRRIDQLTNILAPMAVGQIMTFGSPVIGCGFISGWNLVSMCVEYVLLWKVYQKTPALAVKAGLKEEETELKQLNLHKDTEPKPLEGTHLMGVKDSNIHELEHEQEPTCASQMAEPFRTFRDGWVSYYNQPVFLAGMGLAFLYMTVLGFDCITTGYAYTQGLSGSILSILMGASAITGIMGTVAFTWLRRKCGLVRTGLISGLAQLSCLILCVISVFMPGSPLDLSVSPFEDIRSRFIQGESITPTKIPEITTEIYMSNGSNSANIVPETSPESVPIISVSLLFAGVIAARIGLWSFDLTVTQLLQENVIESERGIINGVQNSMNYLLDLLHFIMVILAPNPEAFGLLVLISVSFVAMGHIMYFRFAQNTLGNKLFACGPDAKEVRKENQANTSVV
As to the kind of experiment: Agonist activity at GFP-fused human FPN transfected in HEK293 cells assessed as protein degradation after 24 hrs by flow cytometric analysis. Format: cell-based. Put shortly:
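HEK293:TREX-Fpn-GFP cells (human ferroportin-GFP, doxycycline-inducible) plated on poly-D-lysine with 20 μM FAC, induced with 500 ng/mL doxycycline for 24 h, washed, then peptide-treated 24 h. Green fluorescence read by flow cytometry at 1 × 10^6 cells/mL, gated against uninduced cells. Activity expressed as fraction of hep25: 1 − [(Fx − Fhep25)/(Funtreated − Fhep25)]. 3–6 independent repeats.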

Data set [4] concerns Mus musculus. Nature of the data set: Decrease in serum iron level in C57BL/6 mouse at 50 to 200 nmol, sc after 24 hrs by colorimetric analysis. Format: functional, organism-based. The essentials: (§1)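 C57BL/6 mice on NIH 31 diet (iron 336 mg/kg). Single subcutaneous injection of 50, 100 or 200 nmoles peptide in 100 μL PBS; controls received PBS alone. Killed at 24 h, serum from cardiac blood. Serum iron by colorimetric assay (microplate, 50 μL serum). Percent decrease versus mean of PBS-injected mice.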

The test system of data set [5] is Plasma. Nature of the data set: Metabolic stability in mouse plasma at 25 uM by LC/MS analysis. In kind it is ADME, cell-free. Put shortly:
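Peptide from 10 mM DMSO stock added to fresh mouse plasma (final 25 μM), incubated at 37 °C. Samples (10 μL) taken at time-points and diluted into DMSO/ACN 1:1 with 0.1% TFA. Centrifuged 13000 rpm, 10 min. Supernatant analysed by triple-quadrupole LC/MS with NM4A-Me peptide as internal standard.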

The test system of data set [6] is Mus musculus. As to the kind of experiment: Decrease in serum iron level in C57BL/6 mouse at 100 nmol, sc after 24 hrs by colorimetric analysis. In kind it is functional, organism-based. Put shortly:
as §1

In data set [7] the test system is Mus musculus. As to the kind of experiment: Decrease in serum iron level in C57BL/6 mouse at 50 nmol, sc after 24 hrs by colorimetric analysis. Format: functional, organism-based. Put shortly:
as §1

Activity calls are given as the source filed them. No cut-off for these calls is given here. Starred links: 1 amine or outer side, 2 acyl side, 3 side chain; linkers in the order of their positions; H or OH if unused. Positions of bridges follow the written chain, without caps; N, C: chain ends. Residues, ends and D or L forms follow the SMILES beside them. *: point of attachment. Propanoyl(3,3-Ph2) = O=C(CC(c1ccccc1)c1ccccc1)*; X1 = CCCCCCCCCCCCCCCC(=O)NCCOCCOCCN*; mXylylene = c1cc(C[*:1])cc(C[*:2])c1

In data set [1], `CC[C@H](C)[C@@H]1NC(=O)[C@@H](NC(=O)[C@@H](NC(=O)[C@@H]2CCCN2C(=O)[C@H](Cc2ccccc2)NC(=O)[C@H](Cc2c[nH]cn2)NC(=O)[C@@H](NC(=O)[C@@H](N)CC(=O)O)[C@@H](C)O)[C@@H](C)CC)CSSC[C@@H](C(=O)N[C@@H](CCCCN)C(=O)N[C@H](C(=O)O)[C@@H](C)O)NC(=O)[C@@H]2CSSC[C@@H]3NC(=O)[C@@H]4CSSC[C@H](NC(=O)[C@H](Cc5ccccc5)NC1=O)C(=O)N[C@@H](CSSC[C@H](NC(=O)[C@H](CCCCN)NC(=O)[C@H](CO)NC(=O)[C@H](CCCNC(=N)N)NC(=O)[C@H](Cc1c[nH]cn1)NC3=O)C(=O)NCC(=O)N[C@@H](CCSC)C(=O)N2)C(=O)NCC(=O)N4` had a half-life of less than 2.5 min.

Consider `CCCCCCCCCCCCCCCCNC(=O)CN(CC(N)=O)C(=O)CCCCCNC(=O)[C@@H]1CSCc2cccc(c2)CSC[C@H](NC(C)=O)C(=O)N[C@@H](C(c2ccccc2)c2ccccc2)C(=O)N2CCC[C@H]2C(=O)N[C@@H](CCCNC(=N)N)C(=O)N[C@@H](CS)C(=O)N[C@@H](CCCNC(=N)N)C(=O)N[C@@H](Cc2ccccc2)C(=O)N1`, for which, in data set [2], the result was inactive. Further, the EC50 in data set [3] is 44.2 nM.

With `N=C(N)NCCC[C@@H]1NC(=O)[C@@H](NC(=O)CC(c2ccccc2)c2ccccc2)CSCc2cccc(c2)CSC[C@@H](C(N)=O)NC(=O)[C@H](Cc2ccccc2)NC(=O)[C@H](CCCNC(=N)N)NC(=O)[C@H](CS)NC1=O` ({Propanoyl(3,3-Ph2)}-CRCRFC-NH2; linker 1-6 via mXylylene), the outcome in data set [4] was inactive. For the same compound, in data set [3], the EC50 worked out at 104 nM.

`CCCCCCCCCCCCCCCCNC(=O)CN(CC(N)=O)C(=O)CCCCCNC(=O)C[C@H](Cc1ccccc1)NC(=O)[C@H](CCCNC(=N)N)NC(=O)[C@H](CS)NC(=O)[C@H](CCCNC(=N)N)NC(=O)C[C@@H]1CCCN1C(=O)[C@@H](NC(=O)[C@H](Cc1c[nH]cn1)NC(=O)[C@@H](NC(=O)CNCC(=O)O)[C@@H](C)O)C(c1ccccc1)c1ccccc1`: in data set [5], the Stability result is “Stable”. For the same compound, the outcome in data set [6] was Active.

`CCCCCCCCCCCCCCCC(=O)NCCOCCOCCNC(=O)[C@@H]1CSCc2cccc(c2)CSC[C@H](NC(=O)CC(c2ccccc2)c2ccccc2)C(=O)N[C@@H](CCCNC(=N)N)C(=O)N[C@@H](CS)C(=O)N[C@@H](CCCNC(=N)N)C(=O)N[C@@H](Cc2ccccc2)C(=O)N1` ({Propanoyl(3,3-Ph2)}-CRCRFC-X1; linker 1-6 via mXylylene): in data set [7], the result was inactive. In addition, the Stability result in data set [5] was “Stable”. For the same compound, in data set [3], the EC50 amounted to 52.3 nM.

The record behind these values is ChEMBL document CHEMBL3621052, “Small cyclic agonists of iron regulatory hormone hepcidin” (Bioorg Med Chem Lett, 2015).
